{"source": "paper PMC9468552", "about": "(Clinical and Translational Science, 2022)", "key": {"CYP3A4 [1]": {"molecular_target": "T1, CYP3A4 (Homo sapiens, UniProt P08684)", "T1 sequence (P08684 whole entry)": "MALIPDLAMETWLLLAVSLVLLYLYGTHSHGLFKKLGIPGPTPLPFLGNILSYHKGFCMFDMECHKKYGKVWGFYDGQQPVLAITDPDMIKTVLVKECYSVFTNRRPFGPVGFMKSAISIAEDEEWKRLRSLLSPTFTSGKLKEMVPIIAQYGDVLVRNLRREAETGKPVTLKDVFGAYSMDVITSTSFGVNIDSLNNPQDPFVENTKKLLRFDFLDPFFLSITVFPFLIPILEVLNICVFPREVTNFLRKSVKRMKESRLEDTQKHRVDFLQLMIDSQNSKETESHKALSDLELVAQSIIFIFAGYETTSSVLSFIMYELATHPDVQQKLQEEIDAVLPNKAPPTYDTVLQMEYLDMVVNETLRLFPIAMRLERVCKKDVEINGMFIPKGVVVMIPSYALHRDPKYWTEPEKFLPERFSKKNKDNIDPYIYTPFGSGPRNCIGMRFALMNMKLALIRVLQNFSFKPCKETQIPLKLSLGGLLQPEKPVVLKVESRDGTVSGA", "experiment": "Study 004: DDI of EDP‐305", "format": "in vivo", "conditions": "increase in midazolam AUC less than twofold"}, "CYP1A2": {"molecular_target": "T2, CYP1A2 (Homo sapiens, UniProt P05177)", "T2 sequence (P05177 1-516)": "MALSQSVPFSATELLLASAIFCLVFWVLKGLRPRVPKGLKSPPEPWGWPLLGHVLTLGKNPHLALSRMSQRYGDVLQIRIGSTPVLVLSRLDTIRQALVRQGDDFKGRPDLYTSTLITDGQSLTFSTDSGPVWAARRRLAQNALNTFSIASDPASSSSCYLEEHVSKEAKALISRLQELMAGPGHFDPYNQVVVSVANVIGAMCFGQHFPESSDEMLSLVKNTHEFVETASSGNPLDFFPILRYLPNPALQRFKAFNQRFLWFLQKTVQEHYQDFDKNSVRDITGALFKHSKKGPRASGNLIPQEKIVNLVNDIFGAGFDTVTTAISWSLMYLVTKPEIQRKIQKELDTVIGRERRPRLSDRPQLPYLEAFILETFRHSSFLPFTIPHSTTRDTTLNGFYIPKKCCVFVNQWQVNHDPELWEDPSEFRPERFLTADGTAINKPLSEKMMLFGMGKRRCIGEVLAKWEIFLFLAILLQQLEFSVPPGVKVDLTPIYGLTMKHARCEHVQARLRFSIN", "experiment": "Study 004: DDI of EDP‐305", "format": "in vivo", "conditions": "increase in caffeine AUC less than twofold"}, "CYP3A4 [2]": {"molecular_target": "T1, CYP3A4", "experiment": "Study 008: effect of EDP‐305 on combined oral contraceptive", "format": "in vivo"}, "CYP3A4 [3]": {"molecular_target": "T1, CYP3A4", "format": "in vivo"}, "CYP3A4 [4]": {"molecular_target": "T1, CYP3A4", "format": "in vivo", "procedure,_shortened": "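Healthy subjects in a separate part took oral rifampin 600 mg once daily on days 5–16. EDP‐305 10 mg suspension was given on days 1 and 14 after a 10 h fast that continued ≥4 h postdose. Plasma was drawn predose and 0.5–12 h postdose, plus 24, 48 and 72 h before the morning rifampin dose. Analysis used LC–MS/MS and noncompartmental PK. A mixed model on ln values (subject random) gave the geometric LS mean ratio with 90% CI, with EDP‐305 alone as reference.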", "remark": "listed apart in the source"}, "CYP3A4 [5]": {"molecular_target": "T1, CYP3A4", "format": "in vivo", "remark": "listed apart in the source"}, "P‐gp [6]": {"molecular_target": "P‐gp (Homo sapiens, UniProt P08183)", "sequence (P08183 whole entry)": "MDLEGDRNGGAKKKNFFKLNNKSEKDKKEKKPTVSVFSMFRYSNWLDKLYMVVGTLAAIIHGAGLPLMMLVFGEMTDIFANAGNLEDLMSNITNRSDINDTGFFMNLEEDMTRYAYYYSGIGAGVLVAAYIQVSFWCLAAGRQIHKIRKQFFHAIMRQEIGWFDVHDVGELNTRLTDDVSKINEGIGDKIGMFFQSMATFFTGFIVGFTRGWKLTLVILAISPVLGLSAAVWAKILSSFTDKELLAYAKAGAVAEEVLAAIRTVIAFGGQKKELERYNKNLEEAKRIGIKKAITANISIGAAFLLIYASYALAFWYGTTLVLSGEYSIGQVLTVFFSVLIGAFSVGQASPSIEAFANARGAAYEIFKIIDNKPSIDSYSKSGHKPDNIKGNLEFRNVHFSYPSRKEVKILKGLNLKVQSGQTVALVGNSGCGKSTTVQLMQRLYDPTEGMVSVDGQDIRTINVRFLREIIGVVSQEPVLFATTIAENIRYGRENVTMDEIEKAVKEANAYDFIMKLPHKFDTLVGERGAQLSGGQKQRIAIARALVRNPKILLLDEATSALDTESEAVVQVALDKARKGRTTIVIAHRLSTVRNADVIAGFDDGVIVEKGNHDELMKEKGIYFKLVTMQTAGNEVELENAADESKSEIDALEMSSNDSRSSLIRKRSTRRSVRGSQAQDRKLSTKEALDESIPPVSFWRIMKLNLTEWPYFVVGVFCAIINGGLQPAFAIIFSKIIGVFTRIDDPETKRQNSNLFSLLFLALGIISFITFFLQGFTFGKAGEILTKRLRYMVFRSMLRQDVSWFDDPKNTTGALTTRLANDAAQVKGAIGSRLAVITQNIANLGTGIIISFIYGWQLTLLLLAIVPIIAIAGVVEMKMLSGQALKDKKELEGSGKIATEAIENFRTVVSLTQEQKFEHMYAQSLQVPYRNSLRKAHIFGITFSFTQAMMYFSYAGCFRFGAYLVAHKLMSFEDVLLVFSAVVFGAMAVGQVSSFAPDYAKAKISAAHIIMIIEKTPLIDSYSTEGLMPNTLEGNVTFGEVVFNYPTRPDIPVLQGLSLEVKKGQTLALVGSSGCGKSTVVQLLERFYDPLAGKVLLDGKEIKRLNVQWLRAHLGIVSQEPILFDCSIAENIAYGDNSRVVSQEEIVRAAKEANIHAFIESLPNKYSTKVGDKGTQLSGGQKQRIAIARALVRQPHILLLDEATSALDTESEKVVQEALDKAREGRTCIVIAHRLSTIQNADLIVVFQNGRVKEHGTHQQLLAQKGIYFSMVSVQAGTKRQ", "format": "in vivo"}, "[7]": {"experiment": "Study 004: trough levels of EDP‐305 and metabolites with and without probes", "format": "in vivo, human", "procedure,_shortened": "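Healthy volunteers received single oral midazolam 2 mg and caffeine 200 mg on days 1 and 12, and rosuvastatin 20 mg on days 2 and 13. EDP‐305 was given as a 10 mg/30 ml oral suspension each morning on days 5–15 after an overnight fast. Predose troughs were drawn on days 5, 8 and 10–17. Parent and metabolites were measured by LC–MS/MS (range 0.0300–30.0 ng/ml).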"}, "[8]": {"experiment": "Safety/tolerability in the four DDI studies", "format": "in vivo, human", "conditions": "all four studies"}, "[9]": {"conditions": "cited from earlier work"}, "[10]": {"conditions": "radiolabeled mass balance study; ref data on file; Enanta Pharmaceuticals; cited from earlier work"}, "[11]": {"conditions": "same dose/formulation; ref data on file; cited from earlier work"}, "[12]": {"conditions": "relative bioavailability assessment; ref data on file; cited from earlier work"}, "[13]": {"tested_on": "cytochrome (CYP) 1A2, 2B6, 2C8, 2C9, 2C19, 2D6, and 3A4 isoenzymes", "conditions": "standard hepatic microsome studies; preclinical studies; cited from earlier work"}, "CYP1A2, 2B6, and 3A4": {"tested_on": "CYP1A2, 2B6, and 3A4", "conditions": "preclinical studies; cited from earlier work"}, "[14]": {"tested_on": "messenger RNA (mRNA) for CYP1A2 and CYP3A4", "conditions": "incubation in liver microsomes (hepatocytes) in the presence of EDP‐305; preclinical studies; cited from earlier work"}, "OATP1B1 and OATP1B3": {"tested_on": "OATP1B1 and OATP1B3", "conditions": "in vitro; ref data on file; cited from earlier work"}, "[15]": {"tested_on": "BSEP, MRP2, P‐gp, and BCRP transporters", "conditions": "in vitro; ref data on file; cited from earlier work"}, "BCRP": {"tested_on": "BCRP", "conditions": "in vitro; ref data on file; cited from earlier work"}, "P‐gp [16]": {"tested_on": "P‐gp", "conditions": "in vitro; ref data on file; cited from earlier work"}, "[17]": {"conditions": "12‐week phase II study, 132 non‐cirrhotic patients; cited from earlier work"}, "[18]": {"conditions": "EDP‐305 2.5 mg tablet co‐administered with OC"}, "[19]": {"conditions": "EDP‐305 10 mg + itraconazole 200 mg q.d. (test)"}, "[20]": {"conditions": "EDP‐305 10 mg alone (reference)"}, "[21]": {"conditions": "EDP‐305 + itraconazole vs EDP‐305 alone"}, "[22]": {"conditions": "EDP‐305 10 mg + rifampin 600 mg q.d. (test)"}, "[23]": {"conditions": "EDP‐305 + rifampin vs EDP‐305 alone"}, "[24]": {"conditions": "EDP‐305 5 mg tablet + fluconazole 400 mg QD (test)"}, "[25]": {"conditions": "EDP‐305 5 mg tablet alone (reference)"}, "[26]": {"conditions": "EDP‐305 5 mg tablet + quinidine 300 mg BID (test)"}, "[27]": {"conditions": "EDP‐305 + quinidine vs EDP‐305 alone"}}, "note": "Read-outs that look alike come from different tables or passages of the source.", "data": [{"smiles": "CC[C@H]1[C@@H](O)[C@@H]2[C@H](CC[C@]3(C)[C@@H]([C@H](C)CCNC(=O)NS(=O)(=O)c4ccc(C(C)(C)C)cc4)CC[C@@H]23)[C@@]2(C)CC[C@@H](O)C[C@@H]12", "note": "[EDP‐305]", "values": [{"measurement": "classification as CYP3A4 inhibitor from increase in midazolam AUC", "setting": "CYP3A4 [1]", "value": "weak inhibitor of CYP3A4"}, {"measurement": "classification as CYP1A2 inhibitor from increase in caffeine AUC", "setting": "CYP1A2", "value": "weak inhibitor of CYP1A2"}, {"measurement": "geometric mean t1/2", "setting": "CYP3A4 [2]; [18]", "value": 9.6, "unit": "h"}, {"measurement": "median Tmax", "setting": "CYP3A4 [2]; [18]", "value": 4.0, "unit": "h"}, {"measurement": "effect on serum progesterone levels", "setting": "CYP3A4 [2]; co‐administration of combined OC and EDP‑305", "value": "no effect"}, {"measurement": "AUC0,inf, Geo LSMean", "setting": "CYP3A4 [3]; [19]", "value": 1.89147, "unit": "µg·h/mL"}, {"measurement": "Cmax, Geo LSMean", "setting": "CYP3A4 [3]; [19]", "value": 0.05048, "unit": "µg/mL"}, {"measurement": "AUC0,inf, Geo LSMean", "setting": "CYP3A4 [3]; [20]", "value": 0.36031, "unit": "µg·h/mL"}, {"measurement": "Cmax, Geo LSMean", "setting": "CYP3A4 [3]; [20]", "value": 0.03125, "unit": "µg/mL"}, {"measurement": "delayed Tmax", "setting": "CYP3A4 [3]; [21]", "value": 2, "unit": "fold"}, {"measurement": "longer t1/2 (increase)", "setting": "CYP3A4 [3]; [21]", "value": 2.79, "unit": "fold"}, {"measurement": "AUC0,inf, Geo LSMean", "setting": "CYP3A4 [4]; [22]", "value": 0.13792, "unit": "µg·h/mL"}, {"measurement": "Cmax, Geo LSMean", "setting": "CYP3A4 [4]; [22]", "value": 0.02702, "unit": "µg/mL"}, {"measurement": "AUC0,inf, Geo LSMean", "setting": "CYP3A4 [4]; [20]", "value": 0.39359, "unit": "µg·h/mL"}, {"measurement": "Cmax, Geo LSMean", "setting": "CYP3A4 [4]; [20]", "value": 0.02962, "unit": "µg/mL"}, {"measurement": "AUC0,inf, Geo LSMean ratio (90% CI)", "setting": "CYP3A4 [4]; [23]", "value": "0.35 (0.30, 0.41)"}, {"measurement": "effect on EDP‐305 peak exposure", "setting": "CYP3A4 [4]; [23]", "value": "no apparent effect"}, {"measurement": "effect on Tmax", "setting": "CYP3A4 [4]; [23]", "value": "no apparent effect"}, {"measurement": "higher CL/F", "setting": "CYP3A4 [4]; [23]", "value": 2.77, "unit": "fold"}, {"measurement": "higher Vd/F", "setting": "CYP3A4 [4]; [23]", "value": 1.79, "unit": "fold"}, {"measurement": "shorter t1/2", "setting": "CYP3A4 [4]; [23]", "value": 0.35, "unit": "fold"}, {"measurement": "total systemic exposure decreased", "setting": "CYP3A4 [4]; [23]", "value": "~ 65%"}, {"measurement": "AUC0,inf, Geo LSMean", "setting": "CYP3A4 [5]; [24]", "value": 1.5376, "unit": "µg·h/mL"}, {"measurement": "Cmax, Geo LSMean", "setting": "CYP3A4 [5]; [24]", "value": 0.05771, "unit": "µg/mL"}, {"measurement": "AUC0,inf, Geo LSMean", "setting": "CYP3A4 [5]; [25]", "value": 0.4084, "unit": "µg·h/mL"}, {"measurement": "Cmax, Geo LSMean", "setting": "CYP3A4 [5]; [25]", "value": 0.03273, "unit": "µg/mL"}, {"measurement": "CL/F and Vd/F, change", "setting": "CYP3A4 [5]; EDP‐305 + fluconazole compared to EDP‐305 alone", "value": "decreased"}, {"measurement": "t1/2 increased", "setting": "CYP3A4 [5]; EDP‐305 + fluconazole relative to EDP‐305 alone", "value": "increased"}, {"measurement": "AUC0,inf, Geo LSMean", "setting": "P‐gp [6]; [26]", "value": 0.36717, "unit": "µg·h/mL"}, {"measurement": "Cmax, Geo LSMean", "setting": "P‐gp [6]; [26]", "value": 0.03178, "unit": "µg/mL"}, {"measurement": "AUC0,inf, Geo LSMean", "setting": "P‐gp [6]; [25]", "value": 0.35324, "unit": "µg·h/mL"}, {"measurement": "Cmax, Geo LSMean", "setting": "P‐gp [6]; [25]", "value": 0.03164, "unit": "µg/mL"}, {"measurement": "AUC0,inf, Geo LSMean ratio (90% CI)", "setting": "P‐gp [6]; [27]", "value": "1.04 (0.95, 1.14)"}, {"measurement": "Cmax, Geo LSMean ratio (90% CI)", "setting": "P‐gp [6]; [27]", "value": "1.00 (0.92, 1.10)"}, {"measurement": "effect on EDP‐305 peak or systemic exposure", "setting": "P‐gp [6]; [27]", "value": "no apparent effect"}, {"measurement": "effect on Tmax, Vd/F, CL/F, and t1/2", "setting": "P‐gp [6]; [27]", "value": "minimal effect"}, {"measurement": "steady‐state concentrations achieved", "setting": "[7]; EDP‐305 10 mg daily from day 5, majority of subjects", "value": "≤ 12", "unit": "days"}, {"measurement": "effect of co‐administered enzyme or transporter probes on PK", "setting": "[7]; single doses of midazolam, caffeine, rosuvastatin", "value": "no apparent effect"}, {"measurement": "tolerability", "setting": "[8]", "value": "well‐tolerated"}, {"measurement": "tolerability", "setting": "[9]; single doses up to 80 mg, multiple daily doses up to 20 mg for 14 days", "value": "well‐tolerated"}, {"measurement": "steady‐state pharmacokinetics reached", "setting": "[9]; visual inspection of trough concentrations, across all doses", "value": "≤ 9", "unit": "days"}, {"measurement": "EDP‐305 in urine", "setting": "[10]", "value": "not detected"}, {"measurement": "mean recovery of total radioactivity in feces", "setting": "[10]", "value": 78.7, "unit": "%"}, {"measurement": "mean recovery of total radioactivity in urine", "setting": "[10]", "value": 1.42, "unit": "%"}, {"measurement": "exposures in patients with NASH versus healthy subjects", "setting": "[11]", "value": "approximately twofold higher"}, {"measurement": "exposures of tablet compared to suspension", "setting": "[12]", "value": "approximately twofold higher"}, {"measurement": "potential to inhibit CYP 1A2, 2B6, 2C8, 2C9, 2C19, 2D6, and 3A4", "setting": "[13]", "value": "low potential to inhibit"}, {"measurement": "potential to induce CYP1A2, 2B6, and 3A4", "setting": "CYP1A2, 2B6, and 3A4", "value": "low potential"}, {"measurement": "effect on mRNA for CYP1A2 and CYP3A4", "setting": "[14]", "value": "concentration‐dependent downregulation"}, {"measurement": "inhibition of OATP1B1 and OATP1B3", "setting": "OATP1B1 and OATP1B3", "value": "the potential for EDP‐305 to inhibit"}, {"measurement": "inhibition of BSEP, MRP2, P‐gp, and BCRP", "setting": "[15]", "value": "low potential to inhibit"}, {"measurement": "BCRP substrate", "setting": "BCRP", "value": "unlikely to be a BCRP substrate"}, {"measurement": "P‐gp substrate", "setting": "P‐gp [16]", "value": "has potential to be a P‐gp substrate"}, {"measurement": "efficacy in patients with fibrotic NASH", "setting": "[17]", "value": "reduced hepatic enzyme levels and liver fat"}]}]}
